Experiments:
CYP199A4 F182A = target: T1, CYP199A4 F182A (Rhodopseudomonas palustris, UniProt Q2IU02, F183A); test: UV-visible spectral titration of substrate binding
T1 sequence (Q2IU02 1-410 F183A): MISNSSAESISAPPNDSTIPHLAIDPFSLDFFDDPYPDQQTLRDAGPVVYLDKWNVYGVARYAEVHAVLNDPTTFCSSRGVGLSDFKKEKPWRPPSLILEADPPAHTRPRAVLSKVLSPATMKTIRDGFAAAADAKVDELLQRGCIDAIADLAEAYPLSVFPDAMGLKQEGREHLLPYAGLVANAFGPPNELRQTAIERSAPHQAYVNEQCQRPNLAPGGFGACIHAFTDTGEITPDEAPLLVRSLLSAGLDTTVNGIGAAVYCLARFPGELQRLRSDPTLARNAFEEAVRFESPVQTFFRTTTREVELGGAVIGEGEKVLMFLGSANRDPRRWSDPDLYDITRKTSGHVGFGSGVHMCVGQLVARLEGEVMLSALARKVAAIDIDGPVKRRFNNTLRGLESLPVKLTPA

CYP199A4 F182A/V355A = test: H2O2-dependent O-demethylation of benzoic acid derivatives, F182A/V355A; assay type: biochemical, Rhodopseudomonas palustris; conditions: catalyzed by F182A/V355A
How it was run: (§1)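 Purified CYP199A4 double mutant (1 μM), a methoxy-substituted benzoic acid substrate (2 mM) and H2O2 (10 mM, the only oxidant) in Tris–HCl pH 7.4 at 30 °C. Demethylation and further-oxidation products are quantified against a benzophenone internal standard and expressed as turnover number per P450.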

[1] = tested on: engineered CYP199A4 peroxygenase variants; test: O-demethylation by the library of engineered CYP199A4 peroxygenase variants; assay type: biochemical, Rhodopseudomonas palustris; conditions: H2O2-dependent reaction
CYP199A4 (wild type) = conditions: WT CYP199A4; cited from earlier work
CYP199A4 F182A/P90A = test: H2O2-dependent O-demethylation of benzoic acid derivatives, F182A/P90A; assay type: biochemical, Rhodopseudomonas palustris; conditions: catalyzed by F182A/P90A; P450 1 μM, substrate 2 mM, H2O2 10 mM, Tris-HCl pH 7.4, 30 °C
How it was run: as §1

CYP199A4 F182A/D251E = test: H2O2-dependent O-demethylation, F182A/D251E; assay type: biochemical, Rhodopseudomonas palustris
How it was run: (§2)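 Enzyme (1 μM) is reacted with methoxy-substituted benzoic acid substrate (2 mM) and H2O2 (10 mM) as sole oxidant, in Tris–HCl pH 7.4 at 30 °C. Demethylation products are quantified chromatographically against a benzophenone internal standard, and activity is expressed as turnover number.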

CYP199A4 F182A/D251H = test: H2O2-dependent O-demethylation, F182A/D251H; assay type: biochemical, Rhodopseudomonas palustris
How it was run: as §2

SMILES | O-demethylation / conversion by the examined CYP199A4 variants (in words) [1] | further results
COc1c(C)cc(C(=O)O)cc1C [Compound 12, 3,5-dimethyl-4-methoxy benzoic acid] |  | Kd (CYP199A4 F182A): 123 µM; product formed (in words) (CYP199A4 F182A/V355A; H2O2-dependent reaction): a single product (not 3,5-dimethyl-4-hydroxybenzoic acid)
COc1cc(OC)cc(C(=O)O)c1 [Compound 6, 3,5-dimethoxybenzoic acid] | can be demethylated | 
COc1ccc(C(=O)O)cc1C [Compound 11, 3-methyl-4-methoxybenzoic acid] |  | TON of demethylation (CYP199A4 F182A/V355A; P450 1 μM, substrate 2 mM, H2O2 10 mM, Tris-HCl pH 7.4, 30 °C): 1290 μM (μM P450)^−1
COc1ccc(C(=O)O)cc1 [Compound 1, 4-methoxybenzoic acid] |  | catalytic turnover number (TON) of H2O2-dependent demethylation (CYP199A4 (wild type)): 6 μM (μM P450)^−1; TON of demethylation product (CYP199A4 F182A/P90A): 1100 μM (μM P450)^−1; reduction of catalytic activity compared with F182A (CYP199A4 F182A/D251E): 50 fold; reduction of catalytic activity compared with F182A (CYP199A4 F182A/D251H): 50 fold
COc1ccc(OC)c(C(=O)O)c1 [Compound 7, 2,5-dimethoxybenzoic acid] | not converted | 
COc1ccc(C(=O)O)cc1[N+](=O)[O-] [Compound 17, 4-methoxy-3-nitrobenzoic acid] |  | TON of demethylation product (CYP199A4 F182A/P90A): 926 μM (μM P450)^−1; TON of over-oxidation product 4,5-dihydroxy-3-nitrobenzoic acid (CYP199A4 F182A/P90A): 416 μM (μM P450)^−1
COc1cc(C(=O)O)ccc1O [Compound 20, 4-hydroxy-3-methoxybenzoic acid] | not demethylated | 
COc1cccc(C(=O)O)c1OC [Compound 8, 2,3-dimethoxybenzoic acid] | not converted | 
COc1cccc(C(=O)O)c1 [Compound 2, 3-methoxybenzoic acid] | can be demethylated | 
COc1cc(C(=O)O)cc(OC)c1O [Compound 21, 4-hydroxy-3,5-dimethoxybenzoic acid] | did not convert | 
COc1ccccc1C(=O)O [Compound 3, 2-methoxybenzoic acid] | no reaction product was detected | 
COc1c(Cl)cc(C(=O)O)cc1Cl [Compound 15, 3,5-dichloro-4-methoxy benzoic acid] | no conversions detected | 
COc1cc(C(=O)O)cc(OC)c1OC [Compound 9, 3,4,5-trimethoxy benzoic acid] | no conversions detected | 
